The nature of assay [1]: Antioxidant activity assessed as luminol-dependent chemiluminescence at 1 uM. It counts as functional. The essentials: (§1)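 Chemiluminescence run in 1 ml PBS with 0.1 mM luminol and 0.06 mM NaOCl to generate ClO⁻. Compound at several concentrations up to 10^-4 mol/L, or buffer for controls. CL recorded every 50 ms after NaOCl addition in flash mode. Scavenger index (CL-SI) expressed relative to the buffer control, set at 100%.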

The nature of assay [2]: Antioxidant activity assessed as luminol-dependent chemiluminescence at 100 uM relative to control. The format is functional. The essentials:
as §1

The test system of assay [3] is HUVEC. Nature of the assay: Cytoprotective activity against linoleic acid hydroperoxide-induced toxicity in HUVEC cells after 3 hrs. The format is functional, cell-based. The conditions noted are these: Homo sapiens.
A short description of assay [4]: Antioxidant activity assessed as decrease in luminol-dependent chemiluminescence's scavenger index. The format is functional. In outline:
as §1

In assay [5] the test system is EJ. Nature of the assay: Cytotoxicity against human EJ cells. The format is functional, cell-based.
Assay [6] concerns HL-60. Nature of the assay: Cytotoxicity against human HL60 cells. It counts as functional, cell-based.

Structures are written as SMILES. The source made the active and inactive calls. No cut-off for these calls is given here.

This note sets out measurements from ChEMBL document CHEMBL1152475, “Investigation of the antioxidant properties of some new 4-hydroxycoumarin derivatives” (Eur J Med Chem, 2009).

For `CCOC(=O)C(C(C)=O)C(c1ccc(O)cc1)c1c(O)c2ccccc2oc1=O` (stereo not given), the outcome in assay [1] and in assay [2] was Active.

For the compound `O=c1ccc2cc(O)c(O)cc2o1`, the outcome in assay [3] was Active.

With `CCOC(=O)C(C(C)=O)C(c1ccc(C(=O)O)cc1)c1c(O)c2ccccc2oc1=O` (stereo not given), the outcome in assay [2] was Active.

`CCOC(=O)C(C(C)=O)C(c1cc(OC)c(OC)c(OC)c1)c1c(O)c2ccccc2oc1=O` (stereo not given): the Activity result in assay [4] is “Dose-dependent effect”. In addition, the result in assay [2] was Active.

In the case of `CCOC(=O)C(C(C)=O)C(c1cccc([N+](=O)[O-])c1)c1c(O)c2ccccc2oc1=O` (stereo not given), the Activity entry in assay [4] is “Dose-dependent effect”; in assay [2], 7%. Moreover, the result in assay [5] and in assay [6] was Active.
